According to ChEMBL document CHEMBL1139435, “Beta-oxygenated analogues of the 5-HT2A serotonin receptor agonist 1-(4-bromo-2,5-dimethoxyphenyl)-2-aminopropane” (J Med Chem, 2004):
pEC50, pKi: −log10 of the molar value.

Columns and labels:
[1] = target: T1, 5-hydroxytryptamine receptor 2A (Rattus norvegicus, UniProt P14842); experiment: Binding affinity for 5-HT2A serotonin receptor
How it was run: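 Incubated 1 h at 23 °C. Nonspecific binding defined with methiothepin (10 µM final). Ended by vacuum filtration over GF/B filters presoaked in 0.3% polyethyleneimine, washed with ice-cold buffer. Bound counts read by scintillation. IC50 for displacing labelled DOI binding.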

[2] = target: 5-hydroxytryptamine receptor 2A (Rattus norvegicus) (UniProt P14842); experiment: Efficacy as 5-HT2A receptor-mediated intracellular calcium [Ca2+] mobilization in rat A7r5 cells; format: functional, cell-based
5-hydroxytryptamine receptor 2A (Rattus norvegicus), sequence (P14842 whole entry): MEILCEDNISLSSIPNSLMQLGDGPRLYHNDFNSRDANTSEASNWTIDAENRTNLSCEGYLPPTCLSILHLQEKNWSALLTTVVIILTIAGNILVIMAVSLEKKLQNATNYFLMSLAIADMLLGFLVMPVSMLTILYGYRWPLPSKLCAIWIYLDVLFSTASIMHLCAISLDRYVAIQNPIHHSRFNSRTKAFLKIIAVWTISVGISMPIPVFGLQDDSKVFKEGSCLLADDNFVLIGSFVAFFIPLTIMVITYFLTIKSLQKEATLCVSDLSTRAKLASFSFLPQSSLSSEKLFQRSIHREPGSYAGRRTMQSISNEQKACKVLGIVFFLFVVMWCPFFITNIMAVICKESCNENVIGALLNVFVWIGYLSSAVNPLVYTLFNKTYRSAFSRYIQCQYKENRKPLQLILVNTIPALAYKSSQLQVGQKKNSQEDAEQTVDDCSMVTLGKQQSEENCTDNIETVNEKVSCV
How it was run: (§1)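 Rat A7r5 vascular smooth muscle cells grown in DMEM/10% FBS, seeded at 20 000 cells/well, cultured 2 days. Loaded with calcium dye in HBSS/20 mM HEPES/2.5 mM probenecid pH 7.4 for 1 h at 23 °C. Response is peak minus basal fluorescence, expressed as % of maximal 5-HT response.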

[3] = target: T1, 5-hydroxytryptamine receptor 2A; experiment: Serotonin 5-HT2A receptor-mediated intracellular calcium [Ca2+] mobilization in rat A7r5 cells; format: functional, cell-based; how it was run: as §1
Monkey [4] = experiment: Percent reduction of intraocular pressure after 3 hours following topical ocular administration to normal eye conscious cynomolgus monkeys; format: functional, Cercopithecidae
How it was run: (§2)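 Conscious cynomolgus monkeys dosed topically in the eye with 300 µg in phosphate-buffered saline, pH 7.4. Vehicle was given to test eyes of five or six further animals. IOP measured at baseline and at 1, 3 and 6 h. Values are % reduction from baseline.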

Monkey [5] = experiment: Percent reduction of intraocular pressure after 1 hour following topical ocular administration to normal eye conscious cynomolgus monkeys; format: functional, Cercopithecidae; how it was run: as §2
Monkey [6] = experiment: Percent reduction of intraocular pressure after 6 hours following topical ocular administration to normal eye conscious cynomolgus monkeys; format: functional, Cercopithecidae; how it was run: as §2

T1 sequence (P14842 whole entry): as above

Compound `CC[C@H](N)[C@H](O)c1cc(OC)c(Br)cc1OC` has a pKi [1] of 7.69 and an Efficacy [2] of 5%.
For `COc1cc([C@H](O)[C@@H](C)N)c(OC)cc1Br`, the pKi [1] was 8.04 and the Efficacy [2] was 20%.
`CCC(N)Cc1cc(OC)c(Br)cc1OC` (stereo not given) gave a pKi [1] of 8.12 and an Efficacy [2] of 15%.
`COc1cc([C@H](O)[C@H](C)N)c(OC)cc1Br` was tested, and the pKi [1] was 8.00 and the Efficacy [2] was 16%.
For `COc1cc(C2CNCCO2)c(OC)cc1Br` (stereo not given), the pKi [1] was 7.69 and the Efficacy [2] was 4%.
With `COc1cc(C(CN)OC)c(OC)cc1Br` (stereo not given) the pKi [1] was 8.70, the Efficacy [2] was 63% and the pEC50 [3] was 6.92.
Work on `COc1cc(CC(C)N)c(OC)cc1Br` (stereo not given) yielded an Efficacy [2] of 38%.
In the case of `COc1cc([C@@H](O)[C@H](C)N)c(OC)cc1Br`, the pKi [1] was 8.96, the Efficacy [2] was 22% and the pEC50 [3] was 6.08.
In the case of `COc1cc(C(O)CN)c(OC)cc1Br` (stereo not given), the pKi [1] was 8.68 and the Efficacy [2] was 8%.
With `COc1cc([C@H](OC)[C@H](C)N)c(OC)cc1Br` the pKi [1] was 8.22, the Efficacy [2] was 31% and the pEC50 [3] was 5.85.
Compound `COc1cc([C@@H](OC)[C@@H](C)N)c(OC)cc1Br` has a pKi [1] of 9.52, a Reduction (Monkey [4]) of 27.5% and an Efficacy [2] of 93%. For the same compound, the Reduction (Monkey [5]) was 19%, the pEC50 [3] was 6.89 and the Reduction (Monkey [6]) was 25.5%.
`COc1ccc(OC)c(C[C@@H](C)N)c1` was tested, and the pKi [1] was 8.04, the Efficacy [2] was 34% and the pEC50 [3] was 6.13.
`COc1cc([C@@H](O)[C@@H](C)N)c(OC)cc1Br` showed a pKi [1] of 9.30, a Reduction (Monkey [4]) of 19% and an Efficacy [2] of 50%. The Reduction (Monkey [5]) was 10.7%, the pEC50 [3] was 7.00 and the Reduction (Monkey [6]) was 22.1%.
`COc1cc(C[C@@H](C)N)c(OC)cc1I` showed a Reduction (Monkey [4]) of 31%, a Reduction (Monkey [5]) of 15.2% and a Reduction (Monkey [6]) of 34.4%.
